Hits are enriched below; roughly 1.4% of the tested compounds scored in any of these assays.
Tn6 DDE FP – disrupts Tn6 cyclic peptide binding to fibrin D-Dimer-E complex | P02675 | Fibrin DD(E) TRITC-Tn6 fluorescence polarization displacement | inhibition, % at 8.3 µM | AID 720509 | 370,000 compounds, 0.21% hits;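 active = inhibition above a per-campaign cutoff: mean of compounds within control limits plus 3 SD, cut at about 15% in these data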
PLC-beta3 inh – blocks human PLC-beta3 enzyme activity. Q01970. Purified PLC-beta3, fluorogenic substrate, fluorescence. inhibition, % at 12.2 µM. 370,000 compounds, 0.18% hits. AID 720704
DDE Tn7 FP inh – disrupts Tn7 cyclic peptide binding to fibrin D-Dimer-E complex | P02675 | FP displacement of FITC-Tn7 peptide from fibrin DD(E); 0% = median of compound wells per plate | inhibition, % at 8.3 µM | 370,000 compounds, 0.13% hits;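 active = inhibition above the mean of compounds falling within the control limits plus 3 SD of them, cut at about 14% in these data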
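Also added: labelled Tn7 tracer, 0.1 µM; Assay system: human fibrin DD(E) protein; Amount: 2 µM fibrin DD(E); Schedule: 10 min compound pre-incubation, 3 h probe incubation at room temperature; Repeats: one replicate per compound; Read-out basis: percent inhibition; Measured by: fluorescence polarization of the labelled Tn7 tracer.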
PLC-gamma1 inh – blocks human PLC-gamma1 enzyme activity; P19174; purified PLC-gamma1, fluorogenic substrate, fluorescence; inhibition, % at 12.2 µM; 370,000 compounds, 0.84% hits; in the data active = inhibition above about 9.5%
Target sequence (P19174 whole entry, looked up): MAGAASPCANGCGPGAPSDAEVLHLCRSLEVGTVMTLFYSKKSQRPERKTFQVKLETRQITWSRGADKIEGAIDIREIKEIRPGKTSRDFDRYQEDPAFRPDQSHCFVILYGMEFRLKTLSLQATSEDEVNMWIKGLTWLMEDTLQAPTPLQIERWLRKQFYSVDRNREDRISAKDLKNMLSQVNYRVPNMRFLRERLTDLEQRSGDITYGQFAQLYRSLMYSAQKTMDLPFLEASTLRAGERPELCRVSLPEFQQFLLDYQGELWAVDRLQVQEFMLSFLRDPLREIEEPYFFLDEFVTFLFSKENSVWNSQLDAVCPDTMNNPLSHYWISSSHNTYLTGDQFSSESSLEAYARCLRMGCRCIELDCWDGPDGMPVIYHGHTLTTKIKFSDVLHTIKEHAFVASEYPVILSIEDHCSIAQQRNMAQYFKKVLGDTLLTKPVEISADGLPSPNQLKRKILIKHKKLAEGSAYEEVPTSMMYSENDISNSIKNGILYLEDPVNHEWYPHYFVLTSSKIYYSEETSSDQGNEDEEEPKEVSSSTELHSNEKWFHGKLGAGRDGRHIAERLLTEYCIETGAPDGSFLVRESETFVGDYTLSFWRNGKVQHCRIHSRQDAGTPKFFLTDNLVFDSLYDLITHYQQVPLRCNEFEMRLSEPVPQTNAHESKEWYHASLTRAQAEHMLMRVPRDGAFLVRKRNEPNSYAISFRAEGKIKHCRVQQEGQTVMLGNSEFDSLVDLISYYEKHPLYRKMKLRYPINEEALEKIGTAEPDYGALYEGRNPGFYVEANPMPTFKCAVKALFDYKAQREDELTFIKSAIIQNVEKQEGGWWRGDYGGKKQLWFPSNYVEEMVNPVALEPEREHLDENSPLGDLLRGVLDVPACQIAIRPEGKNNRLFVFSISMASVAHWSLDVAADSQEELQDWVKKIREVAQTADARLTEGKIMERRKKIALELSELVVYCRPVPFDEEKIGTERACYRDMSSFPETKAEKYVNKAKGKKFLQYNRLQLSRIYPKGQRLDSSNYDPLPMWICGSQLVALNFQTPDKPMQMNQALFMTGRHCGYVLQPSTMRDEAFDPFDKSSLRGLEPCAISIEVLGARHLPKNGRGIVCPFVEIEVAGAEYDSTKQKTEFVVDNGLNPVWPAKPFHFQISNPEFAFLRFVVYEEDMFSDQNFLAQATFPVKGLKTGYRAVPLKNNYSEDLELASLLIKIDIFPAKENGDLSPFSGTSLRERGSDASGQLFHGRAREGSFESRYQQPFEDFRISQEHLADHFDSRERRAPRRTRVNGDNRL
DNA FID counter – fluorescent intercalator displacement, NS3 helicase counter-screen; inhibition, % at 7.9 µM; AID 1845; DNA fluorescent intercalator displacement, fluorescence; 290,000 compounds, 0.17% hits; in the data active = inhibition above about 37%;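 also: higher means more ethidium bromide displaced from hairpin DNA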
PLCgamma1 ctr – inhibits human PLC-gamma1 in PLC-beta3 counter-screen. 3,300 compounds, 3.1% hits. shares compounds with PLC-gamma1 inh. purified PLC-gamma1, fluorogenic substrate, fluorescence. inhibition, % at 12.3 µM; in the data active = inhibition above about 9.5%
PLCbeta3 conf – human PLC-beta3 inhibition, confirmation. 3,300 compounds, 1% hits. inhibition, % at 12.3 µM. shares compounds with PLC-gamma1 inh. purified PLC-beta3, fluorogenic substrate fluorescence
Large screens that a line does not name were inactive (follow-up assays come after a bar, where shown); ! = not active in a repeat. Rule as the data show it, unless noted: active = inhibition above about 11%; inactive = the rest.

COc1ccc(CC(=O)NCC2CCCN(Cc3cccc(C(F)(F)F)c3)C2)cc1 (configuration not stated)	PLC-gamma1 inh 11 | PLCgamma1 ctr inactive | PLCbeta3 conf inactive
COC(=O)Nc1cc([N+](=O)[O-])ccc1OC	PLC-gamma1 inh 10.0 | PLCgamma1 ctr inactive | PLCbeta3 conf inactive
Cc1nn(C(=O)CCCn2cc([N+](=O)[O-])cn2)c(C)c1Cl	none
CCOCCCNC(=O)C1CCC(CNS(=O)(=O)c2ccc(Cl)cc2)CC1 (configuration not stated)	none
COc1ccc(CNC(=O)C[C@H]2C(=O)N(Cc3ccccc3)C[C@@H]2Cc2ccccc2)cc1	none
O=C(NCCCN1CCOCC1)C(=O)N/N=C/c1ccc2c(c1)OCO2	none
CCOC(=O)Cc1nnc(NC(=O)C(CC)Sc2nc(C)cc(=O)[nH]2)s1 (configuration not stated)	none
Cn1c(=O)c2c(nc(-n3ccnc3)n2Cc2ccccc2)n(C)c1=O	PLC-gamma1 inh 10.2 | PLCgamma1 ctr inactive | PLCbeta3 conf inactive
COC(CNC(=O)c1ccc(-n2c(=S)[nH]c3ccccc3c2=O)cc1)OC	none
CS(=O)(=O)N1CCN(C(=O)c2ccc(F)cc2)CC1	PLC-gamma1 inh 12 | PLCgamma1 ctr inactive | PLCbeta3 conf inactive
COc1ccc(/C=C2\CCCc3c2nc2ccccc2c3C(=O)O)cc1OC	none (no result: Tn6 DDE FP, PLC-beta3 inh, DDE Tn7 FP inh, PLC-gamma1 inh)
Cc1nc(SCC(=O)Nc2cc(S(=O)(=O)N3CCOCC3)ccc2Cl)nc(C)c1C	PLC-gamma1 inh 11.0 (no result: DNA FID counter) | PLCgamma1 ctr inactive | PLCbeta3 conf inactive
CCN1C(=O)[C@H]2[C@@H](c3ccc(C)cc3)N3C(=O)N(c4ccc(C)cc4)C(=O)[C@@]3(C)[C@H]2C1=O	none
CC(C)NC(=O)CSc1nc2ccccc2n1CC(=O)N1CCc2ccccc21	none (no result: Tn6 DDE FP, PLC-beta3 inh, DDE Tn7 FP inh, PLC-gamma1 inh)
O=C(Nc1ccc(F)cc1)Nc1cccnc1Cl	PLC-gamma1 inh 12.7 | PLCgamma1 ctr inactive | PLCbeta3 conf inactive
Cc1ccc(OC(C)C(=O)N(Cc2cccs2)C2CCS(=O)(=O)C2)cc1C (configuration not stated)	PLC-gamma1 inh 9.8 | PLCgamma1 ctr inactive | PLCbeta3 conf inactive
CCOC(=O)Cc1csc(NC(=S)NC(=O)CC(C)C)n1	none
Cc1ccc(SCc2cc(=O)n(C)[nH]2)cc1	PLC-gamma1 inh 11 | PLCgamma1 ctr inactive | PLCbeta3 conf inactive
CN(C)C(=O)Cn1c(SCC(=O)N2CCCc3ccccc32)nc2ccccc21	PLC-gamma1 inh 10 | PLCgamma1 ctr inactive | PLCbeta3 conf inactive
OCCN(Cc1ccccc1)CC(O)COc1ccc(-c2ccccc2)cc1 (configuration not stated)	PLC-gamma1 inh 13 | PLCgamma1 ctr inactive | PLCbeta3 conf inactive
O=C(CCSCc1ccccc1F)N1CCN(c2ccccn2)CC1	PLC-gamma1 inh 10.0 | PLCgamma1 ctr inactive | PLCbeta3 conf inactive
COc1ccc2nc(C)cc(Nc3ccc(N4CCOCC4)cc3)c2c1	none
Cc1ccc(NC(=O)CN(C)C(=O)Cc2ccc(Cl)cc2Cl)cc1	PLC-gamma1 inh 11 | PLCgamma1 ctr inactive | PLCbeta3 conf inactive
COc1ccc(CSc2nnc(C)n2N)cc1[N+](=O)[O-]	PLC-gamma1 inh 10 | PLCgamma1 ctr inactive | PLCbeta3 conf inactive
Cc1cc(S(=O)(=O)N2CCN(c3c(C)cccc3C)CC2)ccc1F	none
COc1cc(C(=O)Nc2ccc3c(c2)C(=O)N(CCC(=O)O)C3=O)cc(OC)c1OC	PLC-gamma1 inh 11 | PLCgamma1 ctr 9.5 | PLCbeta3 conf inactive
O=C(NCC(=O)N1CCCC(C(F)(F)F)C1)c1ccccc1Br (configuration not stated)	none (no result: DNA FID counter)
CC(Oc1ccc2c3c(c(=O)oc2c1)CCCC3)C(=O)NCCN1CCOCC1 (configuration not stated)	none
COc1ccc(CCNC(=O)CSc2ncn[nH]2)cc1	PLC-gamma1 inh 10 | PLCgamma1 ctr inactive | PLCbeta3 conf inactive
CCOc1ccc(OCCC(=O)OCC(=O)N2CCN(S(=O)(=O)c3ccc(C)cc3)CC2)cc1	none (no result: DNA FID counter)
C[C@H]1CCCCO[C@H](CN(C)Cc2ccc(C(=O)O)cc2)[C@@H](C)CN([C@@H](C)CO)C(=O)c2cc(NS(=O)(=O)c3cn(C)cn3)ccc2O1	none (no result: DNA FID counter)
COc1ccc(-c2ccc(C)cc2)cc1[C@H]1[C@H]2C=CC[C@@H](C)[C@@H]2C(=O)N1Cc1ccccc1	PLC-beta3 inh 11 (no result: DNA FID counter) | PLCgamma1 ctr inactive | PLCbeta3 conf inactive
CC(C)(C)c1ccc(-c2noc(CCC(N)=O)n2)cc1	none
Cc1nn(-c2cc(C(F)(F)F)ccc2Cl)c2nc(C(F)(F)F)[nH]c(=O)c12	PLC-beta3 inh 12 | PLCgamma1 ctr inactive | PLCbeta3 conf inactive
COc1cc(OC)cc(-n2nnnc2SCC(=O)NCc2cccs2)c1	none
Cc1ccc(C(=O)COC(=O)c2cc(=O)[nH]c3ccccc23)cc1	none
Cc1cc(C)cc(N(CC(=O)Nc2cc(C)ccc2C)S(=O)(=O)c2c(C)[nH]c(=O)[nH]c2=O)c1	PLC-gamma1 inh 10 | PLCgamma1 ctr inactive | PLCbeta3 conf inactive
COc1ccc(S(=O)(=O)Nc2c(F)cccc2F)cc1	PLC-gamma1 inh 13.5 | PLCgamma1 ctr inactive | PLCbeta3 conf inactive
CC(C)c1nnc(NC(=O)CCC(=O)NCCc2ccccc2)s1	none
CC(C(=O)c1ccc(-c2ccccc2)cc1)[n+]1cccc(NC(=O)c2ccccc2)c1 (configuration not stated)	PLC-gamma1 inh 9.7 | PLCgamma1 ctr inactive | PLCbeta3 conf inactive
Clc1ccc(-c2csc(Nc3cccnc3)n2)cc1	PLC-gamma1 inh 10 | PLCgamma1 ctr inactive | PLCbeta3 conf inactive
O=C(NCc1cccnc1)C(=O)NCC1OCCCN1S(=O)(=O)c1ccc(Cl)cc1 (configuration not stated)	none
O=C(c1cccc(S(=O)(=O)N2CCN(c3ccc(F)cc3)CC2)c1)N1CCCC(C(F)(F)F)C1 (configuration not stated)	PLC-gamma1 inh 10 (no result: DNA FID counter) | PLCgamma1 ctr 14 | PLCbeta3 conf inactive
CC(C)n1cc(C(=O)N2CCCC(N3CCN(c4ccc(F)cc4)CC3)C2)cn1 (configuration not stated)	none
Cc1cc(C)cc(N(CC(=O)Nc2cccc(C)c2C)S(=O)(=O)c2c(C)[nH]c(=O)[nH]c2=O)c1	none
CC1(C)Oc2ccc(C(=O)N3CCCC3)cc2N(CC(=O)NCc2ccccc2)C1=O	none
O=C(c1ccco1)N1CCN(C(=O)C2Cc3ccccc3CN2S(=O)(=O)c2ccc(F)cc2)CC1 (configuration not stated)	none
CC(C)CC(=O)Nc1nnc(SCC(=O)Nc2ccc(F)cc2)s1	none
COc1ccc(C(=O)NCC2CCCN2S(=O)(=O)c2ccccc2)cc1OC (configuration not stated)	PLC-gamma1 inh 9.5 (no result: DNA FID counter) | PLCgamma1 ctr inactive | PLCbeta3 conf inactive
COc1cc(NC(=O)CCc2nnc3ccc(NCc4ccco4)nn23)cc(OC)c1	none
Cc1ccc(NC(=S)N/C(=N/S(=O)(=O)c2ccccc2)c2ccccc2)cc1	PLC-gamma1 inh 16! | PLCgamma1 ctr inactive | PLCbeta3 conf inactive

High-throughput results: PubChem BioAssay, The Scripps Research Institute Molecular Screening Center
